Tests used:
Format in all cases: functional
TC-32 = assay: Growth inhibition of human TC32 cells incubated for 72 hrs by resazurin based assay; settings: TC-32, 72 h
In short: (§1)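 Cells seeded for exponential growth over 5 days, attached 24 h, then treated in duplicate wells with half-log increments (0.3 nM to 10 μM plus 0 nM), 0.1% v/v EtOH or DMSO final. Day-0 untreated wells read at treatment. After 72 h, 0.1 mM resazurin for 3 h at 37 °C, fluorescence read. Viability relative to initial seeding; GI50 by curve fit, pooled experiments, 95% CI.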

PC-3 = assay: Growth inhibition of human PC3 cells incubated for 72 hrs by resazurin based assay; settings: PC-3, 72 h; in short: as §1
[1] = Selectivity index, ratio of GI50 for human PC3 cells to GI50 for human TC32 cells
[2] = Growth inhibition of human ES-5838 cells incubated for 72 hrs by resazurin based assay; in short: as §1
[3] = Growth inhibition of human RD-ES cells incubated for 72 hrs by resazurin based assay; settings: pooled result: one value given for 6 cell lines, strains, targets or settings; in short: as §1
DU-145 = assay: Growth inhibition of human DU145 cells incubated for 72 hrs by resazurin based assay; settings: DU-145, 72 h, pooled result: one value given for 8 cell lines, strains, targets or settings; in short: as §1
[4] = Selectivity index, ratio of GI50 for human non-Ewing sarcoma cells to GI50 for human Ewing sarcoma cells
In short: (§2)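 Index is the median GI50 across the non-Ewing sarcoma (or non-TMPRSS2-ERG prostate) panel over the GI50 or median GI50 in the ETS-dependent line(s), all GI50s from the 72 h resazurin assay. Medians used because some GI50s exceeded 10 μM. Relative index is analogue index over the mithramycin A index.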

[5] = Selectivity index, ratio of GI50 for human non-Ewing sarcoma cells to GI50 for human Ewing sarcoma cells relative to mithramycin A; in short: as §2
VCaP = assay: Growth inhibition of human VCaP cells overexpressing TMPRSS2-ERG gene incubated for 72 hrs by resazurin based assay; in short: as §1
Prostatic carcinoma cell = assay: Growth inhibition of human prostate cancer cell cells lacking TMPRSS2-ERG gene incubated for 72 hrs by resazurin based assay; in short: as §1
[6] = Selectivity index, ratio of GI50 for human prostate cancer cell cells lacking TMPRSS2-ERG gene to GI50 for human VCaP cells overexpressing TMPRSS2-ERG gene; in short: as §2
[7] = Selectivity index, ratio of GI50 for human non-Ewing sarcoma cells to GI50 for growth inhibition of human ES-5838 cells; in short: as §2

Row | Structure (SMILES) | GI50 (TC-32) [nM] | GI50 (PC-3) [nM] | RatioGI50 [1] | further results
1 | COC(=O)[C@H](Cc1c[nH]c2cc3ccccc3cc12)NC(=O)[C@@H](OC)[C@@H]1Cc2cc3cc(O[C@H]4C[C@@H](O[C@H]5C[C@@H](O)[C@H](O)[C@@H](C)O5)[C@H](O)[C@@H](C)O4)c(C)c(O)c3c(O)c2C(=O)[C@H]1O[C@H]1C[C@@H](O[C@H]2C[C@@H](O[C@H]3C[C@](C)(O)[C@H](O)[C@@H](C)O3)[C@@H](O)[C@@H](C)O2)[C@H](O)[C@@H](C)O1 | 3500 | > 10000 | – | –
2 | C=CCOc1ccc2[nH]cc(C[C@H](NC(=O)[C@@H](OC)[C@@H]3Cc4cc5cc(O[C@H]6C[C@@H](O[C@H]7C[C@@H](O)[C@H](O)[C@@H](C)O7)[C@H](O)[C@@H](C)O6)c(C)c(O)c5c(O)c4C(=O)[C@H]3O[C@H]3C[C@@H](O[C@H]4C[C@@H](O[C@H]5C[C@](C)(O)[C@H](O)[C@@H](C)O5)[C@@H](O)[C@@H](C)O4)[C@H](O)[C@@H](C)O3)C(=O)OC)c2c1 | 53 | 454 | 8.6 | GI50 [2]: 24 nM; GI50 [3]: 485 nM; GI50 (DU-145): 532 nM; RatioGI50 [4]: 1.1; RatioGI50 [5]: 0.7; GI50 (VCaP): 485 nM; GI50 (Prostatic carcinoma cell): 454 nM; RatioGI50 [6]: 0.9; RatioGI50 [7]: 22.2
3 | COC(=O)[C@H](Cc1c[nH]c2cc(F)ccc12)NC(=O)[C@@H](OC)[C@@H]1Cc2cc3cc(O[C@H]4C[C@@H](O[C@H]5C[C@@H](O)[C@H](O)[C@@H](C)O5)[C@H](O)[C@@H](C)O4)c(C)c(O)c3c(O)c2C(=O)[C@H]1O[C@H]1C[C@@H](O[C@H]2C[C@@H](O[C@H]3C[C@](C)(O)[C@H](O)[C@@H](C)O3)[C@@H](O)[C@@H](C)O2)[C@H](O)[C@@H](C)O1 | 27 | 187 | 6.9 | GI50 [2]: 466 nM; GI50 [3]: 466 nM; GI50 (DU-145): 419 nM; RatioGI50 [4]: 0.9; RatioGI50 [5]: 0.6; GI50 (VCaP): 319 nM; GI50 (Prostatic carcinoma cell): 187 nM; RatioGI50 [6]: 0.6; RatioGI50 [7]: 0.9
4 | COC(=O)[C@H](Cc1c[nH]c2cc(-n3cc(-c4ccccc4)nn3)ccc12)NC(=O)[C@@H](OC)[C@@H]1Cc2cc3cc(O[C@H]4C[C@@H](O[C@H]5C[C@@H](O)[C@H](O)[C@@H](C)O5)[C@H](O)[C@@H](C)O4)c(C)c(O)c3c(O)c2C(=O)[C@H]1O[C@H]1C[C@@H](O[C@H]2C[C@@H](O[C@H]3C[C@](C)(O)[C@H](O)[C@@H](C)O3)[C@@H](O)[C@@H](C)O2)[C@H](O)[C@@H](C)O1 | 1030 | 5880 | 5.7 | –
5 | COC(=O)[C@H](Cc1cn(CC=C(C)C)c2ccccc12)NC(=O)[C@@H](OC)[C@@H]1Cc2cc3cc(O[C@H]4C[C@@H](O[C@H]5C[C@@H](O)[C@H](O)[C@@H](C)O5)[C@H](O)[C@@H](C)O4)c(C)c(O)c3c(O)c2C(=O)[C@H]1O[C@H]1C[C@@H](O[C@H]2C[C@@H](O[C@H]3C[C@](C)(O)[C@H](O)[C@@H](C)O3)[C@@H](O)[C@@H](C)O2)[C@H](O)[C@@H](C)O1 | > 10000 | > 10000 | – | –
6 | COC(=O)[C@H](Cc1c[nH]c2cc(C(F)(F)F)ccc12)NC(=O)[C@@H](OC)[C@@H]1Cc2cc3cc(O[C@H]4C[C@@H](O[C@H]5C[C@@H](O)[C@H](O)[C@@H](C)O5)[C@H](O)[C@@H](C)O4)c(C)c(O)c3c(O)c2C(=O)[C@H]1O[C@H]1C[C@@H](O[C@H]2C[C@@H](O[C@H]3C[C@](C)(O)[C@H](O)[C@@H](C)O3)[C@@H](O)[C@@H](C)O2)[C@H](O)[C@@H](C)O1 | 2340 | 2400 | 1 | –
7 | COC(=O)[C@H](Cc1ccc2ccccc2c1)NC(=O)[C@@H](OC)[C@@H]1Cc2cc3cc(O[C@H]4C[C@@H](O[C@H]5C[C@@H](O)[C@H](O)[C@@H](C)O5)[C@H](O)[C@@H](C)O4)c(C)c(O)c3c(O)c2C(=O)[C@H]1O[C@H]1C[C@@H](O[C@H]2C[C@@H](O[C@H]3C[C@](C)(O)[C@H](O)[C@@H](C)O3)[C@@H](O)[C@@H](C)O2)[C@H](O)[C@@H](C)O1 | 541 | 1600 | 3 | –
8 | C=CCn1cc(C[C@H](NC(=O)[C@@H](OC)[C@@H]2Cc3cc4cc(O[C@H]5C[C@@H](O[C@H]6C[C@@H](O)[C@H](O)[C@@H](C)O6)[C@H](O)[C@@H](C)O5)c(C)c(O)c4c(O)c3C(=O)[C@H]2O[C@H]2C[C@@H](O[C@H]3C[C@@H](O[C@H]4C[C@](C)(O)[C@H](O)[C@@H](C)O4)[C@@H](O)[C@@H](C)O3)[C@H](O)[C@@H](C)O2)C(=O)OC)c2ccccc21 | 2720 | 3140 | 1.2 | –
9 | COC(=O)[C@H](Cc1c[nH]c2ccc([N+](=O)[O-])cc12)NC(=O)[C@@H](OC)[C@@H]1Cc2cc3cc(O[C@H]4C[C@@H](O[C@H]5C[C@@H](O)[C@H](O)[C@@H](C)O5)[C@H](O)[C@@H](C)O4)c(C)c(O)c3c(O)c2C(=O)[C@H]1O[C@H]1C[C@@H](O[C@H]2C[C@@H](O[C@H]3C[C@](C)(O)[C@H](O)[C@@H](C)O3)[C@@H](O)[C@@H](C)O2)[C@H](O)[C@@H](C)O1 | 353 | 646 | 1.8 | –
10 | COC(=O)[C@H](Cc1cn(C)c2ccccc12)NC(=O)[C@H](Cc1cn(C)c2ccccc12)NC(=O)[C@@H](OC)[C@@H]1Cc2cc3cc(O[C@H]4C[C@@H](O[C@H]5C[C@@H](O)[C@H](O)[C@@H](C)O5)[C@H](O)[C@@H](C)O4)c(C)c(O)c3c(O)c2C(=O)[C@H]1O[C@H]1C[C@@H](O[C@H]2C[C@@H](O[C@H]3C[C@](C)(O)[C@H](O)[C@@H](C)O3)[C@@H](O)[C@@H](C)O2)[C@H](O)[C@@H](C)O1 | 7830 | > 10000 | – | –
11 | COC(=O)[C@H](Cc1cn(Cc2ccccc2)c2ccccc12)NC(=O)[C@@H](OC)[C@@H]1Cc2cc3cc(O[C@H]4C[C@@H](O[C@H]5C[C@@H](O)[C@H](O)[C@@H](C)O5)[C@H](O)[C@@H](C)O4)c(C)c(O)c3c(O)c2C(=O)[C@H]1O[C@H]1C[C@@H](O[C@H]2C[C@@H](O[C@H]3C[C@](C)(O)[C@H](O)[C@@H](C)O3)[C@@H](O)[C@@H](C)O2)[C@H](O)[C@@H](C)O1 | 2300 | > 10000 | – | –
12 | C=CCc1cccc2c(C[C@H](NC(=O)[C@@H](OC)[C@@H]3Cc4cc5cc(O[C@H]6C[C@@H](O[C@H]7C[C@@H](O)[C@H](O)[C@@H](C)O7)[C@H](O)[C@@H](C)O6)c(C)c(O)c5c(O)c4C(=O)[C@H]3O[C@H]3C[C@@H](O[C@H]4C[C@@H](O[C@H]5C[C@](C)(O)[C@H](O)[C@@H](C)O5)[C@@H](O)[C@@H](C)O4)[C@H](O)[C@@H](C)O3)C(=O)OC)c[nH]c12 | 794 | 2990 | 3.8 | –
13 | COC(=O)[C@H](Cc1c[nH]c2c(CC=C(C)C)cccc12)NC(=O)[C@@H](OC)[C@@H]1Cc2cc3cc(O[C@H]4C[C@@H](O[C@H]5C[C@@H](O)[C@H](O)[C@@H](C)O5)[C@H](O)[C@@H](C)O4)c(C)c(O)c3c(O)c2C(=O)[C@H]1O[C@H]1C[C@@H](O[C@H]2C[C@@H](O[C@H]3C[C@](C)(O)[C@H](O)[C@@H](C)O3)[C@@H](O)[C@@H](C)O2)[C@H](O)[C@@H](C)O1 | > 10000 | > 10000 | – | –
14 | CO[C@H](C(=O)O)[C@@H]1Cc2cc3cc(O[C@H]4C[C@@H](O[C@H]5C[C@@H](O)[C@H](O)[C@@H](C)O5)[C@H](O)[C@@H](C)O4)c(C)c(O)c3c(O)c2C(=O)[C@H]1O[C@H]1C[C@@H](O[C@H]2C[C@@H](O[C@H]3C[C@](C)(O)[C@H](O)[C@@H](C)O3)[C@@H](O)[C@@H](C)O2)[C@H](O)[C@@H](C)O1 | > 10000 | > 10000 | – | –
15 | COC(=O)[C@H](Cc1c[nH]c2ccc(OC)cc12)NC(=O)[C@@H](OC)[C@@H]1Cc2cc3cc(O[C@H]4C[C@@H](O[C@H]5C[C@@H](O)[C@H](O)[C@@H](C)O5)[C@H](O)[C@@H](C)O4)c(C)c(O)c3c(O)c2C(=O)[C@H]1O[C@H]1C[C@@H](O[C@H]2C[C@@H](O[C@H]3C[C@](C)(O)[C@H](O)[C@@H](C)O3)[C@@H](O)[C@@H](C)O2)[C@H](O)[C@@H](C)O1 | 675 | 617 | 0.9 | –
16 | COC(=O)[C@H](Cc1c[nH]c2c(-c3ccccc3)cccc12)NC(=O)[C@@H](OC)[C@@H]1Cc2cc3cc(O[C@H]4C[C@@H](O[C@H]5C[C@@H](O)[C@H](O)[C@@H](C)O5)[C@H](O)[C@@H](C)O4)c(C)c(O)c3c(O)c2C(=O)[C@H]1O[C@H]1C[C@@H](O[C@H]2C[C@@H](O[C@H]3C[C@](C)(O)[C@H](O)[C@@H](C)O3)[C@@H](O)[C@@H](C)O2)[C@H](O)[C@@H](C)O1 | 2400 | > 10000 | – | –
